Measurements taken from PubChem BioAssay AID588570 (Sanford-Burnham Center for Chemical Genomics, 2011).
Calls of active or inactive are those of the source.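 Rule for the calls: active = mean IC50 at or below 20 µM in a cell killing test; inactive = the rest.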

test system: CHO-XBP1 cytotoxicity, ATPlite luminescence, 6 h; experiment: CHO-XBP1 cell viability loss – 6 h exposure, ATPlite luminescence, cytotoxicity control for UPR apoptotic arm activator project, SAR follow-up (AID 588570)
In short: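 Material: CHO-XBP1 cell line | Quantity: 1000 cells/well | Medium: F12 plus 10% FBS | Doses: Test compound concentration series, final DMSO at most 1% | Times: 16-18 h attachment, 6 h exposure, 37 °C, 5% CO2 | Measured by: ATP-based luminescence with ATPLite 1-Step reagent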

SMILES	IC50
O=C(Nc1ccc(S(=O)(=O)N2CCC(O)CC2)cc1)c1ccc([N+](=O)[O-])o1	> 80 µM (inactive)
O=C(Nc1nc2c(F)cc(F)cc2s1)c1ccccn1	10.7 µM
O=C(Nc1ccc(S(=O)(=O)N2CCOCC2)cc1)c1ccc([N+](=O)[O-])o1	> 80 µM (inactive)
O=C(Nc1ccc(S(=O)(=O)C2CCCCC2)cc1)c1ccc([N+](=O)[O-])o1	> 80 µM (inactive)
O=C(Nc1ccc(S(=O)(=O)N2CCCC2)cc1)c1ccc([N+](=O)[O-])o1	74.6 µM (inactive)
O=C(Nc1nc2c(F)ccc(F)c2s1)c1ccccn1	32.3 µM (inactive)
Cc1cc(C)c2nc(NC(=O)c3ccccn3)sc2c1	15.2 µM
O=C(Nc1ccc(S(=O)(=O)N2CCC(Cl)CC2)cc1)c1ccc([N+](=O)[O-])o1	> 80 µM (inactive)
O=C(Nc1nc2ccc(Cl)cc2s1)c1ccccn1	3.81 µM
O=C(Nc1ccc(S(=O)(=O)C2CCOCC2)cc1)c1ccc([N+](=O)[O-])o1	> 80 µM (inactive)
CC1CCN(S(=O)(=O)c2ccc(NC(=O)c3ccc([N+](=O)[O-])o3)cc2)CC1	> 80 µM (inactive)
O=C(Nc1ccc(S(=O)(=O)N2CCC(F)CC2)cc1)c1ccc([N+](=O)[O-])o1	> 80 µM (inactive)
O=C(Nc1nc2cc(F)ccc2s1)c1ccccn1	2.62 µM
O=C(Nc1nc2ccc(F)c(F)c2s1)c1ccccn1	14 µM
CC1CN(S(=O)(=O)c2ccc(NC(=O)c3ccc([N+](=O)[O-])o3)cc2)CC(C)O1 (stereo not given)	> 80 µM (inactive)
O=C(Nc1nc2c(Cl)cc(Cl)cc2s1)c1ccccn1	> 80 µM (inactive)
O=C(Nc1nc2cccc(F)c2s1)c1ccccn1	7.08 µM
O=C(Nc1nc2c(F)c(F)ccc2s1)c1ccccn1	4.29 µM
O=C(Nc1ccc(S(=O)(=O)c2ccccc2)cc1)c1ccc([N+](=O)[O-])o1	> 80 µM (inactive)
CC(C)(C)C1CCN(S(=O)(=O)c2ccc(NC(=O)c3ccc([N+](=O)[O-])o3)cc2)CC1	> 80 µM (inactive)
O=C(Nc1ccc(S(=O)(=O)N2CCOCC2)cc1)c1ccc([N+](=O)[O-])s1	> 80 µM (inactive)
O=C(Nc1nc2c(F)cccc2s1)c1ccccn1	4.11 µM
O=C(Nc1ccc(S(=O)(=O)N2CCCCC2)cc1)c1ccc([N+](=O)[O-])o1	> 80 µM (inactive)
O=C(Nc1nc2ccc(C(F)(F)F)cc2s1)c1ccccn1	4.62 µM
CC1(C)CCN(S(=O)(=O)c2ccc(NC(=O)c3ccc([N+](=O)[O-])o3)cc2)CC1	> 80 µM (inactive)
O=C(Nc1nc2ccc(F)cc2s1)c1ccccn1	4.78 µM
O=C(Nc1ccc(S(=O)(=O)N2CCNCC2)cc1)c1ccc([N+](=O)[O-])o1	> 80 µM (inactive)
O=C(Nc1nc2cc(F)cc(F)c2s1)c1ccccn1	9.35 µM
O=C(Nc1ccc(S(=O)(=O)N2CCC3(CCCCC3)CC2)cc1)c1ccc([N+](=O)[O-])o1	> 80 µM (inactive)
O=C(Nc1nc2cc(F)c(F)cc2s1)c1ccccn1	5.1 µM
